# Results: ChEMBL document CHEMBL4368914, “Tricyclic Indazoles-A Novel Class of Selective Estrogen Receptor Degrader Antagonists” (J Med Chem, 2019)
# Experiments:
# [1] = Apparent permeability in MDCK cells at 10 uM; type: ADME, cell-based, Canis lupus familiaris; settings: dog
# Method in brief: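 Compound at 10 μM incubated on cultured Caco-2 or MDCK cells. Permeability was measured apical-to-basolateral and basolateral-to-apical, and efflux ratio was taken as (B to A)/(A to B).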
# [2] = Intrinsic clearance in human hepatocytes assessed per million cells; type: ADME, cell-based, Hepatocyte; settings: read-out: CLH
# Method in brief: (§1)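 Rate of metabolism (µl/min/10⁶ cells) measured from DMSO stock in isolated hepatocytes diluted to 1x10⁶ cells/mL.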
# [3] = Fraction unbound in Alderley Park Han Wistar rat plasma by equilibrium dialysis; type: ADME, cell-free
# Method in brief: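 Equilibrium dialysis from DMSO stock in 10% plasma, either Alderley Park Han Wistar rat plasma or human plasma.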
# Estrogen receptor [4] = target: T1, Estrogen receptor (Homo sapiens, UniProt P03372); experiment: Binding affinity to recombinant human GST-tagged ERalpha LBD expressed in baculovirus-infected insect cells by lantha screen assay
# T1 sequence (P03372 whole entry): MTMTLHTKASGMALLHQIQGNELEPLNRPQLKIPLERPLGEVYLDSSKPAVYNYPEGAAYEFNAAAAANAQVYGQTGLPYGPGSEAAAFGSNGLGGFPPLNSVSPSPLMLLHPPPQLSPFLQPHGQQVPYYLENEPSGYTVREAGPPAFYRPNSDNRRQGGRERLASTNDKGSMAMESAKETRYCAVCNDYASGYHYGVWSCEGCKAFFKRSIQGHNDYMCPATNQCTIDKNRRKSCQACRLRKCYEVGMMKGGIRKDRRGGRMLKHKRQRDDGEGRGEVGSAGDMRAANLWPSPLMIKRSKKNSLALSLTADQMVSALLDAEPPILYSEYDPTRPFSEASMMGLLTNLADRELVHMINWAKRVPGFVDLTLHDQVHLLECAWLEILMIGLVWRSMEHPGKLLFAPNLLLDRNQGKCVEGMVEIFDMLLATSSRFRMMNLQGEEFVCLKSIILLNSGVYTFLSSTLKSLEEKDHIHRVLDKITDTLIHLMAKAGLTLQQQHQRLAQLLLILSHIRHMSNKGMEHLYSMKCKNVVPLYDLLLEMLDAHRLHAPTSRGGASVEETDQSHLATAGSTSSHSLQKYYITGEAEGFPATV
# Cytochrome P450 2C9 = Cytochrome P450 2C9 (Homo sapiens, UniProt P11712); experiment: Inhibition of CYP2C9 in human liver microsomes; type: ADME
# Method in brief: (§2)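 High-throughput human liver microsome assay across a panel of five CYP isoforms, giving IC50.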
# [5] = Intrinsic clearance in dog hepatocytes assessed per million cells; type: ADME, cell-based, Canis lupus familiaris, Hepatocyte; settings: read-out: CLH; method in brief: as §1
# [6] = Oral bioavailability in rat at 1 mg/kg; type: ADME, organism-based; settings: in vivo
# Method in brief: (§3)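 Single IV dose of 0.5 mg/kg and oral dose of 1 mg/kg in rat and dog. Both routes were formulated in 5% DMSO:95% hydroxypropyl β-cyclodextrin (30% w/v), at 1 mL/kg IV and 4 mL/kg PO.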
# [7] = Intrinsic clearance in rat hepatocytes assessed per million cells; type: ADME, cell-based, Hepatocyte; settings: read-out: CLH; method in brief: as §1
# Mus musculus [8] = experiment: In vivo antagonist activity at ERalpha in tumor of human MCF7 cells xenografted in SCID CB17 mouse assessed as reduction in normalized PR levels at 5 mg/kg, po administered once daily for 3 days measured after 24 hrs post last dose by Western blot analysis relative to control; type: functional; design: scale not given: the % may be the effect or the level left
# Method in brief: (§4)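 Male SCID mice carried a 0.5 mg/21 day s.c. estrogen pellet, with 5x10^6 MCF-7 cells implanted s.c. in the hind flank 24 h later. Groups of 5 were randomised at 0.5–0.8 cm³ and gavaged once daily for 3 d in PEG400/Captisol/water vehicle at 10 ml/kg. Tumours were taken 24 h post-dose, and PR was read by Western blot normalized to vinculin.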
# [9] = Half life in dog at 0.5 mg/kg, iv or 1 mg/kg, po; type: ADME, organism-based, Canis lupus familiaris; settings: in vivo; method in brief: as §3
# [10] = Volume of distribution at steady state in dog at 0.5 mg/kg, iv or 1 mg/kg, po; type: ADME, organism-based, Canis lupus familiaris; settings: in vivo, read-out: Vdss; method in brief: as §3
# MCF7 = experiment: Antitumor activity against human MCF7 cells xenografted in SCID CB17 mouse assessed as tumor growth inhibition at 20 mg/kg, po administered once daily and measured on day 20 of dosing relative to control; settings: read-out: TGI
# Estrogen receptor [11] = target: T1, Estrogen receptor; experiment: Induction of ERalpha degradation in human MCF7 cells after 18 to 24 hrs by in multiplexed cell assay; type: cell-based
# Method in brief: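 MCF-7 cells were kept at 37 °C, 5% CO₂ in phenol red-free RPMI1640 with 5% charcoal-stripped FCS and 2 mmol/L glutamine. Compounds came from 10 mmol/L DMSO stocks.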
# Cytochrome P450 2D6 = Cytochrome P450 2D6 (Homo sapiens, UniProt P10635); experiment: Inhibition of CYP2D6 in human liver microsomes; type: ADME; method in brief: as §2
# Estrogen receptor [12] = target: T1, Estrogen receptor; experiment: Induction of ERalpha degradation in human MCF7 cells assessed as reduction in ERalpha protein expression after 5 hrs in presence of […] tamoxifen by formaldehyde-staining based assay; type: cell-based
# Cytochrome P450 1A2 = target: T2, Cytochrome P450 1A2 (Homo sapiens, UniProt P05177); experiment: Inhibition of CYP1A2 in human liver microsomes; type: ADME; method in brief: as §2
# T2 sequence (P05177 whole entry): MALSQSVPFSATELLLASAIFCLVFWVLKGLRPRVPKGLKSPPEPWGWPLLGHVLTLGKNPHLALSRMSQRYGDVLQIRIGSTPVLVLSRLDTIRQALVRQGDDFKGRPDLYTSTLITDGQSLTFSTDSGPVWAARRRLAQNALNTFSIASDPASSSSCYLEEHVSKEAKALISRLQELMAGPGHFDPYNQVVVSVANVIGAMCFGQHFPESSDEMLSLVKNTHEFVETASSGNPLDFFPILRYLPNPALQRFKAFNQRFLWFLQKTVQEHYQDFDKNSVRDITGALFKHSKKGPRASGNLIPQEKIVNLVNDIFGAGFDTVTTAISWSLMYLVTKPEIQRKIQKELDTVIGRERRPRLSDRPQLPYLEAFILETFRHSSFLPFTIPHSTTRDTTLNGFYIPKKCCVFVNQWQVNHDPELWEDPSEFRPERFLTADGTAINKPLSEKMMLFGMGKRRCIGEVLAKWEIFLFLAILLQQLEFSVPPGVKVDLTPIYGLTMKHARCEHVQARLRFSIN
# [13] = Clearance in rat at 0.5 mg/kg, iv or 1 mg/kg, po; type: ADME, organism-based; settings: in vivo; method in brief: as §3
# Mus musculus [14] = experiment: In vivo antagonist activity at ERalpha in tumor of human MCF7 cells xenografted in SCID CB17 mouse assessed as reduction in normalized PR levels at 50 mg/kg, po administered once daily for 3 days measured after 24 hrs post last dose by Western blot analysis relative to control; type: functional; design: scale not given: the % may be the effect or the level left; method in brief: as §4
# Estrogen receptor [15] = target: T1, Estrogen receptor; experiment: Induction of ERalpha degradation in human MCF7 cells assessed as reduction in ERalpha protein expression after 5 hrs in absence of […] tamoxifen by formaldehyde-staining based assay; type: cell-based
# [16] = Clearance in dog at 0.5 mg/kg, iv or 1 mg/kg, po; type: ADME, organism-based, Canis lupus familiaris; settings: in vivo; method in brief: as §3
# [17] = Solubility of the compound in phosphate buffer at pH 7.4 after 24 hrs; type: physicochemical
# Method in brief: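 Solubility in aqueous phosphate buffer at pH 7.4 after 24 h at 25 °C.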
# Estrogen receptor [18] = target: T1, Estrogen receptor; experiment: Induction of ERalpha degradation in human MCF7 cells assessed as reduction in ERalpha protein expression after 5 hrs by formaldehyde-staining based assay; type: cell-based
# Sequence of Cytochrome P450 2D6 (P10635 whole entry): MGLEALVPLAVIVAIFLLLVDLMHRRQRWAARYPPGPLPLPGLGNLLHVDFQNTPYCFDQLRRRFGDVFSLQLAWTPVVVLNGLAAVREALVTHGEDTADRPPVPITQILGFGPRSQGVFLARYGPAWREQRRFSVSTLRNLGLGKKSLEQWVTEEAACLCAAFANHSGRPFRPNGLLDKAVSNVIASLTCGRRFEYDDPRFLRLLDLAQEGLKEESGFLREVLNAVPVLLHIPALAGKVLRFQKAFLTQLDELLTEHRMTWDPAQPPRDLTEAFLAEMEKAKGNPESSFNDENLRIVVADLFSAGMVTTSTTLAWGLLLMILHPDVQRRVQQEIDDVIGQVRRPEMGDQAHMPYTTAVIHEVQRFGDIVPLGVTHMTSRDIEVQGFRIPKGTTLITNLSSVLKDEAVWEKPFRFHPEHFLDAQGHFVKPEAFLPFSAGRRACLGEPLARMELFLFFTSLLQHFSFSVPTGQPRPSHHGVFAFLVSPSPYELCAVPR
# Sequence of Cytochrome P450 2C9 (P11712 whole entry, canonical isoform): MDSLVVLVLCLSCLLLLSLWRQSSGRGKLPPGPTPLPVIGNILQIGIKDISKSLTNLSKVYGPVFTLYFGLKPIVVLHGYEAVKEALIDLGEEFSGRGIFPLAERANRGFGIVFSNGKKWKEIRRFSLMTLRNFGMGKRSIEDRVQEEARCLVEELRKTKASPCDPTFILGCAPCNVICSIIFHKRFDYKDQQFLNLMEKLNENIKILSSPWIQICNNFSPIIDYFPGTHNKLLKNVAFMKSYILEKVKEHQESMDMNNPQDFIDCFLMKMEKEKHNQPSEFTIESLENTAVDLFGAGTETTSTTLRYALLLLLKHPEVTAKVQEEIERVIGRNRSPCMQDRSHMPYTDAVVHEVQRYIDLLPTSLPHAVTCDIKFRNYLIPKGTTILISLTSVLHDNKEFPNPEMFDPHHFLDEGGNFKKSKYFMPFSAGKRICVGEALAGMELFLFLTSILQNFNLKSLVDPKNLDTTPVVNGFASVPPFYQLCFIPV
smiles,measurement,setting,value
C[C@@H]1Cc2c(ccc3[nH]ncc23)[C@@H](c2c(F)cc(/C=C/C(=O)O)cc2F)N1CC(C)(C)F,Papp at 10 µM,[1],11 ×10⁻⁶ cm/s
same,hepatocyte CLint,[2],17 µL/min/1e6 cells
same,fraction unbound,[3],0.0083
same,IC50,Estrogen receptor [4],0.316 nM
same,IC50,Cytochrome P450 2C9,2500 nM
same,hepatocyte CLint,[5],17 µL/min/1e6 cells
same,bioavailability,[6],31%
same,hepatocyte CLint,[7],26 µL/min/1e6 cells
same,Activity,Mus musculus [8],74%
same,half-life,[9],6.1 h
same,Vd,[10],0.58 L/kg
same,inhibition in vivo at 20 mg/kg,MCF7,80%
same,IC50,Estrogen receptor [11],0.251 nM
same,IC50,Cytochrome P450 2D6,> 30000 nM
same,IC50,Estrogen receptor [12],7.94 nM
same,IC50,Cytochrome P450 1A2,> 30000 nM
same,clearance,[13],23 mL/min/kg
same,Activity,Mus musculus [14],93%
same,IC50,Estrogen receptor [15],0.251 nM
same,clearance,[16],5.9 mL/min/kg
same,solubility at 24 h,[17],> 1000 µM
same,IC50,Estrogen receptor [18],0.251 nM
